# Experimental data from different studies.
# Each line is one published result; the experiments were not run side by side.
# Target: Casein kinase I isoform delta (CSNK1D, Homo sapiens, UniProt P48730)
# One construct used (P48730 1-294): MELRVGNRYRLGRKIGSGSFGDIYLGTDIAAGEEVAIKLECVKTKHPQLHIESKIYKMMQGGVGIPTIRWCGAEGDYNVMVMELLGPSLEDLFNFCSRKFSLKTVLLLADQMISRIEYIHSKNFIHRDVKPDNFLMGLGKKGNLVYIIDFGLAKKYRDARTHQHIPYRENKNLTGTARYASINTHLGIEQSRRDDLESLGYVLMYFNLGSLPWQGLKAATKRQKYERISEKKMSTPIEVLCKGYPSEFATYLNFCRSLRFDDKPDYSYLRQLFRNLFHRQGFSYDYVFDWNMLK
effect on,action,technique,tested at,quantity,value,SMILES
binding,,competition with immobilised ligand,0.5 µM,remaining binding,87%,CCCCC(=O)Nc1ccc(-c2ccc3ncn(CCC)c(=O)c3c2)cn1
enzyme activity,inhibitor,,1 µM,inhibition,0%,CO[C@@H]1[C@H](N(C)C(=O)c2ccccc2)C[C@H]2O[C@]1(C)n1c3ccccc3c3c4c(c5c6ccccc6n2c5c31)C(=O)NC4
binding,,,0.1 µM,remaining binding,100%,C1=C/COCc2cc(ccc2OCCN2CCCC2)Nc2nccc(n2)-c2cccc(c2)COC/1
cell-free assay,,competition with immobilised ligand,25 µM,remaining binding,100%,N#Cc1ccc(NC(=O)Nc2ccccc2)cc1
enzyme activity,inhibitor,,1 µM,activity vs control,105%,CC(C)S(=O)(=O)c1ccc2nccc(Nc3ccc4sc(C5CCCC5)nc4c3)c2c1
binding,,,1 µM,remaining binding,99%,Cc1ccc(NC(=O)c2ccnc(C(F)(F)F)c2)cc1-c1cc(OCCO)nc(N2CCOCC2)c1
enzyme activity,inhibitor,,1 µM,inhibition,8%,C=CC(=O)N1CCC([C@@H]2CCNc3c(C(N)=O)c(-c4ccc(Oc5ccccc5)cc4)nn32)CC1
binding,,,1 µM,remaining binding,119%,COc1ccc2oc(-c3ccc4nc(N)oc4c3)c/c(=N\c3ccccc3NC(=O)CCN)c2c1
binding,,SPR,,kon,335000 M⁻¹ s⁻¹,c1cc(Nc2cc(C3CC3)n[nH]2)nc(Nc2ccc3nc[nH]c3c2)n1
cell-free assay,,,1 µM,remaining signal,100%,C#Cc1cnc(Nc2ccnc(CO)c2)nc1Nc1ccccc1S(C)(=O)=NC#N (stereo not drawn)
binding,,SPR,,kon,809000 M⁻¹ s⁻¹,c1cc(-c2cnn3cc(-c4ccc(OCCN5CCCCC5)cc4)cnc23)ccn1
binding,,,1 µM,remaining binding,94%,COc1ccc2[nH]c3c4[nH]c5ccc(OC)cc5c4c4c(c3c2c1)C(=O)NC4=O
